Results as given in ChEMBL document CHEMBL1137941, “Doxorubicin prodrug on the basis of tert-butyl cephalosporanate sulfones” (Bioorg Med Chem Lett, 2004).
In brackets after ≈: the same amount, converted by molar mass. Activity calls are given as the source filed them. The rule behind the calls is not given here.

Experiments:
[1] = test system: MG-22A; test: In vitro inhibitory activity against mouse hepatoma cell line (MG-22A) using CV coloration; type: functional, cell-based
[2] = test system: MG-22A; test: In vitro cytotoxic concentration against mouse hepatoma cell line (MG-22A) using MTT coloration; type: functional, cell-based
[3] = test system: N2a; test: In vitro inhibitory activity against mouse neuroblastoma (neuro 2A) using CV coloration; type: functional, cell-based
[4] = test system: B16; test: In vitro cytotoxic concentration against mouse melanoma cell line (B16) using MTT coloration; type: functional, cell-based
[5] = test system: HT-1080; test: In vitro cytotoxic concentration against human fibrosarcoma cell line (HT1080) using MTT coloration; type: functional, cell-based
[6] = test system: B16; test: In vitro inhibitory activity against mouse melanoma cell line (B16) using CV coloration; type: functional, cell-based
[7] = test system: N2a; test: In vitro cytotoxic concentration against mouse neuroblastoma (neuro 2A) using MTT coloration; type: functional, cell-based
[8] = test system: HT-1080; test: In vitro inhibitory activity against human fibrosarcoma cell line (HT1080) using CV coloration; type: functional, cell-based
[9] = test system: CCRF S-180; test: Growth inhibitory effect of compound when administered at dose of 1.5 mg/kg/day given in the schedule of 1,2,3,4,7 day against Sarcoma S-180 tumor transplanted in male JRC mice was determined; No effect; details: Mus musculus
[10] = test system: Mus musculus; test: Physiological change in cardiomyocytes after the treatment of male JRC mice with transplanted sarcoma S-180 by the administration of compound at dose of 5.0 mg/kg/day cells isolated on the 9th day by using CB assay; type: functional
How it was run: (§1)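 Male JRC mice, healthy or bearing Sarcoma S-180, were dosed on days 1, 2, 3, 4 and 7. Cardiomyocytes were isolated on day 9 and resuspended in DMEM with 4% FBS, 2 mM glutamine, 13 mM NaHCO₃, 10 mM HEPES and streptomycin. After 4 h at 37° (95% air/5% CO₂), serum was omitted. Intracellular peptide was read by Coomassie Blue and mitochondrial redox by MTT, against cells from untreated animals.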

[11] = test system: B16; test: Growth inhibitory effect administered at dose of 1.5 mg/kg/day given in the schedule of 1,2,3,4,7 day against (B16) mouse melanoma at fourteenth day was determined; type: functional
How it was run: (§2)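 Mice given the agent on days 1, 2, 3, 4 and 7. Doxorubicin was given in physiological solution (0.9% NaCl, pH 6.2). Prodrugs were given in the same solution with 2% DMSO and 0.3% agarose. Tumour growth inhibition (%) was read on fixed days against a vehicle-treated control; in the 2.0 mg/kg/day series, controls received physiological solution only. Negative values mean tumour growth was activated.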

[12] = test system: Mus musculus; test: Physiological change in cardiomyocytes after the treatment of male JRC mice with transplanted sarcoma S-180 by the administration of compound at dose of 1.5 mg/kg/day cells isolated on the 9th day by using CB assay; type: functional; how it was run: as §1
[13] = test system: Mus musculus; test: Physiological change in cardiomyocytes after the treatment of male JRC healthy mice by the administration of compound at dose of 1.5 mg/kg/day cells isolated on the 9th day by using CB assay; type: functional; how it was run: as §1
[14] = test system: B16; test: Growth inhibitory effect administered at dose of 1.5 mg/kg/day given in the schedule of 1,2,3,4,7 day against (B16) mouse melanoma at eleventh day was determined; type: functional; how it was run: as §2
[15] = test system: CCRF S-180; test: Growth inhibitory effect administered at dose of 5.0 mg/kg/day given in the schedule of 1,2,3,4,7 day against Sarcoma S-180 tumor transplanted in male JRC mice at eleventh day was determined; type: functional; details: Mus musculus; how it was run: as §2
[16] = test system: Mus musculus; test: Physiological change in cardiomyocytes after the treatment of male JRC mice with transplanted sarcoma S-180 by the administration of compound at dose of 1.5 mg/kg/day cells isolated on the 9th day by using MTT assay; type: functional; how it was run: as §1
[17] = test system: CCRF S-180; test: Growth inhibitory effect administered at dose of 1.5 mg/kg/day given in the schedule of 1,2,3,4,7 day against Sarcoma S-180 tumor transplanted in male JRC mice at fourteenth day was determined; No effect; type: functional, organism-based; details: Mus musculus; how it was run: as §2
[18] = test system: CCRF S-180; test: Growth inhibitory effect administered at dose of 5.0 mg/kg/day given in the schedule of 1,2,3,4,7 day against Sarcoma S-180 tumor transplanted in male JRC mice at fourteenth day was determined; type: functional; details: Mus musculus; how it was run: as §2
[19] = test system: Mus musculus; test: Physiological change in cardiomyocytes after the treatment of male JRC healthy mice by the administration of compound at dose of 5.0 mg/kg/day cells isolated on the 9th day by using CB assay; type: functional; how it was run: as §1
[20] = test system: B16; test: Growth inhibitory effect administered at dose of 2.0 mg/kg/day given in the schedule of 1,2,3,4,7 day against (B16) mouse melanoma at eleventh day was determined; type: functional; how it was run: as §2
[21] = test system: Mus musculus; test: Physiological change in cardiomyocytes after the treatment of male JRC mice with transplanted sarcoma S-180 by the administration of compound at dose of 5.0 mg/kg/day cells isolated on the 9th day by using MTT assay; type: functional; how it was run: as §1
[22] = test system: Mus musculus; test: Physiological change in cardiomyocytes after the treatment of male JRC healthy mice by the administration of compound at dose of 1.5 mg/kg/day cells isolated on the 9th day by using MTT assay; type: functional; how it was run: as §1
[23] = test system: Mus musculus; test: Physiological change in cardiomyocytes after the treatment of male JRC healthy mice by the administration of compound at dose of 5.0 mg/kg/day cells isolated on the 9th day by using MTT assay; type: functional; how it was run: as §1
[24] = test system: B16; test: Growth inhibitory effect administered at dose of 5.0 mg/kg/day given in the schedule of 1,2,3,4,7 day against (B16) mouse melanoma at fourteenth day was determined; type: functional; how it was run: as §2
[25] = test system: B16; test: Growth inhibitory effect administered at dose of 5.0 mg/kg/day given in the schedule of 1,2,3,4,7 day against (B16) mouse melanoma at eleventh day was determined; type: functional; how it was run: as §2
[26] = test system: B16; test: Growth inhibitory effect when administered at dose of 5.0 mg/kg/day given in the schedule of 1,2,3,4,7 day against (B16) mouse melanoma at eleventh day was determined; type: functional; how it was run: as §2
[27] = test system: B16; test: Growth inhibitory effect when administered at dose of 5.0 mg/kg/day given in the schedule of 1,2,3,4,7 day against (B16) mouse melanoma at fourteenth day was determined; type: functional; how it was run: as §2
[28] = test system: B16; test: Growth inhibitory effect when administered at dose of 2.0 mg/kg/day given in the schedule of 1,2,3,4,7 day against (B16) mouse melanoma at eleventh day was determined; ND= No data; type: functional; how it was run: as §2
[29] = test system: CCRF S-180; test: Growth inhibitory effect when administered at dose of 5.0 mg/kg/day given in the schedule of 1,2,3,4,7 day against Sarcoma S-180 tumor transplanted in male JRC mice at fourteenth day was determined; type: functional, Mus musculus; how it was run: as §2
[30] = test system: B16; test: Growth inhibitory effect when administered at dose of 2.0 mg/kg/day given in the schedule of 1,2,3,4,7 day against (B16) mouse melanoma at fourteenth day was determined; type: functional; how it was run: as §2
[31] = test system: B16; test: Growth inhibitory effect when administered at dose of 1.5 mg/kg/day given in the schedule of 1,2,3,4,7 day against (B16) mouse melanoma at eleventh day was determined; type: functional; details: B16, read-out: Inhibition; how it was run: as §2
[32] = test system: B16; test: Growth inhibitory effect when administered at dose of 1.5 mg/kg/day given in the schedule of 1,2,3,4,7 day against (B16) mouse melanoma at fourteenth day was determined; type: functional; details: B16, read-out: Inhibition; how it was run: as §2
[33] = test system: CCRF S-180; test: Growth inhibitory effect when administered at dose of 2.0 mg/kg/day given in the schedule of 1,2,3,4,7 day against Sarcoma S-180 tumor transplanted in male JRC mice at fourteenth day was determined; type: functional, organism-based; details: Mus musculus
[34] = test system: CCRF S-180; test: Growth inhibitory effect administered at dose of 1.5 mg/kg/day given in the schedule of 1,2,3,4,7 day against Sarcoma S-180 tumor transplanted in male JRC mice at eleventh day was determined; type: functional; details: Mus musculus, in the assay text read “seventh day” for “eleventh day”; how it was run: as §2
[35] = test system: CCRF S-180; test: Growth inhibitory effect administered at dose of 1.5 mg/kg/day given in the schedule of 1,2,3,4,7 day against Sarcoma S-180 tumor transplanted in male JRC mice at fourteenth day was determined; type: functional; details: Mus musculus, in the assay text read “ninth day” for “fourteenth day”; how it was run: as §2

IC50 [1] [mg/L]	IC50 [3] [mg/L]	IC50 [6] [mg/L]	IC50 [8] [mg/L]	Compound	IC50 [2] [mg/L]	IC50 [4] [mg/L]	IC50 [5] [mg/L]	IC50 [7] [mg/L]	Activity [10]	inhibition in vivo at 1.5 mg/kg/day [11] [%]	Activity [12]	Activity [13]	inhibition in vivo at 1.5 mg/kg/day [14] [%]	inhibition in vivo at 5 mg/kg/day [15] [%]	Activity [16]	inhibition in vivo at 5 mg/kg/day [18] [%]	Activity [19]	Activity [21]	Activity [22]	Activity [23]	also measured
6 (≈ 18.6 µM)	2 (≈ 6.22 µM)	3 (≈ 9.32 µM)	6 (≈ 18.6 µM)	CC1=C(C(=O)OC(C)(C)C)N2C(=O)[C@H](Cl)[C@H]2S(=O)(=O)C1	2 (≈ 6.22 µM)	2 (≈ 6.22 µM)	6 (≈ 18.6 µM)	2 (≈ 6.22 µM)	–	–	–	–	–	–	–	–	–	–	–	–	–
0.03 (≈ 0.0331 µM)	0.001 (≈ 0.0011 µM)	0.03 (≈ 0.0331 µM)	0.02 (≈ 0.022 µM)	COc1cccc2c1C(=O)c1c(O)c3c(c(O)c1C2=O)C[C@@](O)(C(=O)CO)C[C@@H]3O[C@H]1C[C@H](NC(=O)OCC2=C(C(=O)OC(C)(C)C)N3C(=O)[C@@H](Cl)[C@@H]3S(=O)(=O)C2)[C@@H](O)[C@H](C)O1	0.04 (≈ 0.0441 µM)	0.04 (≈ 0.0441 µM)	0.08 (≈ 0.0882 µM)	0.008 (≈ 0.00882 µM)	70	26	106	92	75	72	225	30	90	230	85	87	inhibition [9]: inactive; inhibition [17]: inactive; Inhibition [20]: 86%; inhibition in vivo at 2 mg/kg/day ([20]; Mus musculus, B16, read-out: Inhibition): 86%
0.07 (≈ 0.0711 µM)	0.04 (≈ 0.0406 µM)	0.09 (≈ 0.0914 µM)	0.4 (≈ 0.406 µM)	COc1cccc2c1C(=O)c1c(O)c3c(c(O)c1C2=O)C[C@@](O)(C(=O)CO)C[C@@H]3OC1C[C@H](NC(=O)OCC2=C(C(=O)OC(C)(C)C)N3C(=O)/C(=C/C(=O)OC(C)(C)C)[C@@H]3S(=O)(=O)C2)[C@@H](O)[C@H](C)O1 (stereo partly specified)	0.07 (≈ 0.0711 µM)	0.5 (≈ 0.508 µM)	0.5 (≈ 0.508 µM)	0.04 (≈ 0.0406 µM)	90	-49	92	87	13	-10	270	22	75	360	54	102	inhibition in vivo at 5 mg/kg/day [24]: 16%; inhibition in vivo at 5 mg/kg/day [25]: 11%
< 0.001	0.004 (≈ 0.00736 µM)	0.001 (≈ 0.00184 µM)	0.17 (≈ 0.313 µM)	COc1cccc2c1C(=O)c1c(O)c3c(c(O)c1C2=O)C[C@@](O)(C(=O)CO)C[C@@H]3O[C@H]1C[C@H](N)C(O)[C@H](C)O1 (single isomer, unassigned) [DOXORUBICIN]	0.73 (≈ 1.34 µM)	< 0.001	0.31 (≈ 0.57 µM)	< 0.001	81	–	90	83	–	–	114	–	60	130	40	39	inhibition in vivo at 5 mg/kg/day [26]: 65%; inhibition in vivo at 5 mg/kg/day [27]: 75%; inhibition in vivo at 2 mg/kg/day [28]: 25%; Inhibition [29]: 37%; inhibition in vivo at 5 mg/kg/day ([29]; Mus musculus, CCRF S-180, read-out: Inhibition): 37%; inhibition in vivo at 2 mg/kg/day [30]: 70%; inhibition in vivo at 1.5 mg/kg/day [31]: 70%; inhibition in vivo at 1.5 mg/kg/day [32]: 60%; inhibition [33]: Not detectable; inhibition in vivo at 1.5 mg/kg/day [34]: 7%; inhibition in vivo at 1.5 mg/kg/day [35]: 28%
